pEC50: −log10 of the molar value.
Assays:
Type in all cases: cell-based
[1] = biological target: T1, Peroxisome proliferator-activated receptor delta (Homo sapiens, UniProt Q03181); assay: Transactivation of human PPARdelta expressed in monkey CV-1 cells coexpressing TK-PPRE-Luc after 24 hrs by luciferase reporter gene assay
T1 sequence (Q03181 whole entry): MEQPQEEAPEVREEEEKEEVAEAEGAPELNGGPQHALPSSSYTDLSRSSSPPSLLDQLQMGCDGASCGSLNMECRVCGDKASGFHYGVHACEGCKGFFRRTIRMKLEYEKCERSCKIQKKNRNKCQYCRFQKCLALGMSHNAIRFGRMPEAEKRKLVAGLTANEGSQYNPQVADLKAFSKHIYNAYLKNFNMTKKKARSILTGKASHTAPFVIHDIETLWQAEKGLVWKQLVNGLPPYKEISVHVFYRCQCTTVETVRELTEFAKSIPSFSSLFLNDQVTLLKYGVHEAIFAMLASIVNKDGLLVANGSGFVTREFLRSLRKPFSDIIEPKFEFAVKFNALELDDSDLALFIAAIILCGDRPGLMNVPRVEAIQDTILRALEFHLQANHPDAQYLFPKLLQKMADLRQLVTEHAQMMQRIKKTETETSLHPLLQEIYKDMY
Method in brief: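 Agonist activity tested in transiently transfected CV-1 cells by reporter assay. EC50 is the molar concentration giving 50% of the maximal reporter activity.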

[2] = biological target: T2, Peroxisome proliferator-activated receptor alpha (Homo sapiens, UniProt Q07869); assay: Transactivation of human PPARalpha expressed in monkey CV-1 cells coexpressing TK-PPRE-Luc after 24 hrs by luciferase reporter gene assay
T2 sequence (Q07869 whole entry): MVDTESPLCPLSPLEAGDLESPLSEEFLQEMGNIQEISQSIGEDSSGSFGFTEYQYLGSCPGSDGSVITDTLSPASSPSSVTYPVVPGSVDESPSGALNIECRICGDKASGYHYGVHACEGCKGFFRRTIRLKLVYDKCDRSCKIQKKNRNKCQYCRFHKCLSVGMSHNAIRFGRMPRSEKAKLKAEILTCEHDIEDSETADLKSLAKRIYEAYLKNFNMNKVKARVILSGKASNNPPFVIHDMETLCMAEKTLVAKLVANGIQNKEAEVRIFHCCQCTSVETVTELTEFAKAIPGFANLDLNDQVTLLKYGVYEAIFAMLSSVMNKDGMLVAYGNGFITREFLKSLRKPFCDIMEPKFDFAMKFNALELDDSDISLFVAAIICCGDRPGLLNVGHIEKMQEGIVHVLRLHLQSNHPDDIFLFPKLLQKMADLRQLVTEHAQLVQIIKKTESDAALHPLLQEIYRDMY

[3] = biological target: T3, Peroxisome proliferator-activated receptor gamma (Homo sapiens, UniProt P37231); assay: Transactivation of human PPARgamma expressed in monkey CV-1 cells coexpressing TK-PPRE-Luc after 24 hrs by luciferase reporter gene assay
T3 sequence (P37231 whole entry): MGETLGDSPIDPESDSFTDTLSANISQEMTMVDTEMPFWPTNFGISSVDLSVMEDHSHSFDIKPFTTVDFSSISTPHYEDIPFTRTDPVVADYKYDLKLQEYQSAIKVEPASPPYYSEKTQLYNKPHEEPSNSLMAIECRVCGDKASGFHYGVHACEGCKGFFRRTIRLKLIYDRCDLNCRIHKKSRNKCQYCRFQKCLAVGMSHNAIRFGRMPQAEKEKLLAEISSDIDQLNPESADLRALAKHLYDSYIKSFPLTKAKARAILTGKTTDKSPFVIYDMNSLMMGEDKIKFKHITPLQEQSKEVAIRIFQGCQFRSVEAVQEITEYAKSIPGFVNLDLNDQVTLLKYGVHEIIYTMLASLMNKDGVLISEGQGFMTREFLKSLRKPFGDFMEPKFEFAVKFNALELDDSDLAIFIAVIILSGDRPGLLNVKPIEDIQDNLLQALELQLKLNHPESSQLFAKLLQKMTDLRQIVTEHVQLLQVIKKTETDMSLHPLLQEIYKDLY

Row | SMILES | pEC50 [1] | pEC50 [2] | pEC50 [3]
1 | Cc1cc(SC(Cc2cc(Cl)ccc2F)c2ccc(-c3ccccc3)cc2)ccc1OCC(=O)O (centres undefined) | 7.59 | < 5.00 | < 5.00
2 | Cc1cc(SC(Cc2ccccc2)c2ccc(-c3cccc(C(F)(F)F)c3)cc2)ccc1OCC(=O)O (centres undefined) | 7.74 | < 5.00 | < 5.00
3 | Cc1cc(SC(Cc2cc(F)c(F)c(F)c2)c2ccc(-c3ccc(C(F)(F)F)cc3)nc2)ccc1OCC(=O)O (centres undefined) | 7.25 | < 5.00 | < 5.00
4 | Cc1cc(S[C@@H](Cc2ccccc2)c2ccc(-c3ccc(C(F)(F)F)cc3)cc2)ccc1OCC(=O)O | 8.21 |  | 
5 | Cc1cc(SC(Cc2cc(C(F)(F)F)ccc2F)c2ccc(-c3ccccc3)cc2)ccc1OCC(=O)O (centres undefined) | 8.00 | < 5.00 | < 5.00
6 | Cc1cc(S[C@H](Cc2ccccc2)c2ccc(-c3ccc(C(F)(F)F)cc3)cc2)ccc1OCC(=O)O | 9.15 |  | 

Now from value to molecule:

Row | pEC50 [1] | pEC50 [2] | pEC50 [3] | SMILES
7 | 7.07 | < 5.00 | < 5.00 | Cc1cc(SC(Cc2cc(F)c(F)c(F)c2)c2ccc(-c3ccccc3)cc2)ccc1OCC(=O)O (centres undefined)
8 | 8.20 | < 5.00 | < 5.00 | Cc1cc(SC(Cc2cc(F)ccc2F)c2ccc(-c3cc(F)c(F)c(F)c3)cc2)ccc1OCC(=O)O (centres undefined)
9 | 8.28 | < 5.00 | < 5.00 | Cc1cc(SC(Cc2cc(Cl)ccc2F)c2ccc(-c3cccc(C(F)(F)F)c3)cc2)ccc1OCC(=O)O (centres undefined)
10 | 8.35 | < 5.00 | < 5.00 | Cc1cc(SC(Cc2ccccc2)c2ccc(-c3cc(F)c(F)c(F)c3)cc2)ccc1OCC(=O)O (centres undefined)
11 | 8.04 | < 5.00 | < 5.00 | Cc1cc(SC(Cc2cc(F)ccc2F)c2ccc(-c3cccc(C(F)(F)F)c3)cc2)ccc1OCC(=O)O (centres undefined)

Source: ChEMBL document CHEMBL4229483, “Synthesis and evaluation of an orally available "Y"-shaped biaryl peroxisome proliferator-activated receptor δ agonist” (Bioorg Med Chem, 2018)
